Among the data in the RNAGym collection of RNA variant scans (doi:10.1002/anie.201605470) are self-cleavage values, retold here.

B1: Osa-1-4 twister ribozyme (parent)
chain: CCGCCUAACACUGCCAAUGCCGGUCCCAAGCCCGGAUAAAAGUGGAGGGGGCGG

The series covers variants of B1. The series can be described thus: self-cleavage, relative activity (ratio to wild type); higher = more cleavage; co-transcriptional. The method in brief:
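Values are relative activity: the fraction cleaved, normalised to wild type. A doped DNA template for a 54-nucleotide twister ribozyme from Oryza sativa had 97 % wild-type base and 1 % of each other base at the 48 positions downstream of the cleavage site. The RNA was transcribed in vitro for 2 h at 37 °C so that it could cleave itself co-transcriptionally, then sequenced deeply, with cleavage status scored from the presence or absence of upstream sequence in reads.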
CCGCCUAACAUUGCCAAUGCCGGUCCCAAGCCCGGAUAAAAGUGGAGGGGGCGC: the self-cleavage was determined as 0.8.
For CCGCCUAACAUUGCCAAUGCCGGUCCCAAGCCCGGAUAAAAGUGGAGGGGGCGA the value was 0.78; for CCGCCUAACAUUGCCAAUGCCGGUCCCAAGCCCGGAUAAAAGUGGAGGGGGCGU, 0.79; for CCGCCUAACAUUGCCAAUGCCGGUCCCAAGCCCGGAUAAAACUGGAGGGGGCGG, 0.85.
Under CCGCCUAACAUUGCCAAUGCCGGUCCCAAGCCCGGAUAAAAUUGGAGGGGGCGG stands 0.47.
Under CCGCCUAACAUUGCCAAUGCCGGUCCCAAGCCCGGAUAAAAAUGGAGGGGGCGG stands 0.93; under CCGCCUAACAUUGCCAAUGCCGGUCCCAAGCCCGGAUAAAAGUGAAGGGGGCGG, 0.09; under CCGCCUAACAUUGCCAAUGCCGGUCCCAAGCCCGGAUAAAAGUGCAGGGGGCGG, 0.06.
Regarding CCGCCUAACAUUGCCAAUGCCGGUCCCAAGCCCGGAUAAAAGUGUAGGGGGCGG, the self-cleavage came out at 0.09.
Turning to CCGCCUAACAUUGCCAAUGCCGGUCCCAAGCCCGGAUAAAAGUGGAGGGGGAGG, the self-cleavage was determined as 0.83.
Under CCGCCUAACAUUGCCAAUGCCGGUCCCAAGCCCGGAUAAAAGUGGAGGGGGUGG stands 0.98; under CCGCCUAACAUUGCCAAUGCCGGUCCCAAGCCCGGAUAAAAGUGGAGGGGGGGG, 0.81.
Regarding CCGCCUAACAUUGCCAAUGCCGGUCCCAAGCCCAGAUAAAAGUGGAGGGGGCGG, the self-cleavage came to 0.39.
Under CCGCCUAACAUUGCCAAUGCCGGUCCCAAGCCCCGAUAAAAGUGGAGGGGGCGG stands 0.08; under CCGCCUAACAUUGCCAAUGCCGGUCCCAAGCCCUGAUAAAAGUGGAGGGGGCGG, 0.19; under CCGCCUAACAUUGCCAAUGCCGGUCCCAAGCCCGGAUAAAAGUUGAGGGGGCGG, 0.67.
Under CCGCCUAACAUUGCCAAUGCCGGUCCCAAGCCCGGAUAAAAGUAGAGGGGGCGG stands 0.8; under CCGCCUAACAUUGCCAAUGCCGGUCCCAAGCCCGGAUAAAAGUCGAGGGGGCGG, 0.84; under CCGCCUAACAUUGCUAAUGCCGGUCCCAAGCCCGGAUAAAAGUGGAGGGGGCGG, 0.13.
Under CCGCCUAACAUUGCCAAUGCCGGUCCCAAGCCCGGACAAAAGUGGAGGGGGCGG stands 1.02; under CCGCCUAACAUUGCCAAUGCCGGUCCCAAGCCCGGAAAAAAGUGGAGGGGGCGG, 0.62; under CCGCCUAACAUUGCCAAUGCCGGUCCCAAGCCCGGAGAAAAGUGGAGGGGGCGG, 0.94.
As for CCGCCUAACAUUGCCAAUGCCGGUCCCAAGCCGGGAUAAAAGUGGAGGGGGCGG, the self-cleavage was determined as 0.06.
For CCGCCUAACAUUGCCAAUGCCGGUCCCAAGCCAGGAUAAAAGUGGAGGGGGCGG the value was 0.07.
Under CCGCCUAACAUUGCCAAUGCCGGUCCCAAGCCUGGAUAAAAGUGGAGGGGGCGG stands 0.51; under CCGCCUAACAUUGCCAAUGCCGGUCCCAAACCCGGAUAAAAGUGGAGGGGGCGG, 0.04.
For CCGCCUAACAUUGCCAAUGCCGGUCCCAACCCCGGAUAAAAGUGGAGGGGGCGG the value was 0.05; for CCGCCUAACAUUGCCAAUGCCGGUCCCAAUCCCGGAUAAAAGUGGAGGGGGCGG, 0.03; for CCGCCUAACAUUGCCAAUUCCGGUCCCAAGCCCGGAUAAAAGUGGAGGGGGCGG, 0.1.
Consider CCGCCUAACAUUGCCAAUACCGGUCCCAAGCCCGGAUAAAAGUGGAGGGGGCGG, for which the self-cleavage was determined as 0.23.
Turning to CCGCCUAACAUUGCCAAUCCCGGUCCCAAGCCCGGAUAAAAGUGGAGGGGGCGG, the self-cleavage was 0.07.
For CCGCCUAACAUUGCCAAUGCCGCUCCCAAGCCCGGAUAAAAGUGGAGGGGGCGG the value was 0.04.
Under CCGCCUAACAUUGCCAAUGCCGAUCCCAAGCCCGGAUAAAAGUGGAGGGGGCGG stands 0.1.
Under CCGCCUAACAUUGCCAAUGCCGUUCCCAAGCCCGGAUAAAAGUGGAGGGGGCGG stands 0.05; under CCGCCUAACAUUGCCAAUGACGGUCCCAAGCCCGGAUAAAAGUGGAGGGGGCGG, 0.71.
With CCGCCUAACAUUGCCAAUGUCGGUCCCAAGCCCGGAUAAAAGUGGAGGGGGCGG, the self-cleavage worked out at 0.78.
For the variant CCGCCUAACAUUGCCAAUGGCGGUCCCAAGCCCGGAUAAAAGUGGAGGGGGCGG, the self-cleavage came to 0.09.
Under CCGCCUAACAUUGCCAAUGCCGGUCACAAGCCCGGAUAAAAGUGGAGGGGGCGG stands 0.05.
For CCGCCUAACAUUGCCAAUGCCGGUCGCAAGCCCGGAUAAAAGUGGAGGGGGCGG the value was 0.08; for CCGCCUAACAUUGCCAAUGCCGGUCUCAAGCCCGGAUAAAAGUGGAGGGGGCGG, 0.6.
Under CCGCCUAACAUUGCCAAUGCCGGUCCCAAGACCGGAUAAAAGUGGAGGGGGCGG stands 0.03; under CCGCCUAACAUUGCCAAUGCCGGUCCCAAGUCCGGAUAAAAGUGGAGGGGGCGG, 0.37.
Take CCGCCUAACAUUGCCAAUGCCGGUCCCAAGGCCGGAUAAAAGUGGAGGGGGCGG: the self-cleavage came to 0.06.
Turning to CCGCCUAACAUUGCCAAUGCCGGUCCCAAGCCCGGAUAAAAGUGGAUGGGGCGG, the self-cleavage was 0.07.
Under CCGCCUAACAUUGCCAAUGCCGGUCCCAAGCCCGGAUAAAAGUGGAAGGGGCGG stands 0.09.
Under CCGCCUAACAUUGCCAAUGCCGGUCCCAAGCCCGGAUAAAAGUGGACGGGGCGG stands 0.07; under CCGCCUAACAUUGCCAAUGCCGGUCCAAAGCCCGGAUAAAAGUGGAGGGGGCGG, 0.14.
Under CCGCCUAACAUUGCCAAUGCCGGUCCUAAGCCCGGAUAAAAGUGGAGGGGGCGG stands 0.12; under CCGCCUAACAUUGCCAAUGCCGGUCCGAAGCCCGGAUAAAAGUGGAGGGGGCGG, 0.06.
